# Reference: the RNAGym collection of RNA variant scans (doi:10.1126/science.aae0568)
# This sample holds only a part of the variants without activity.
# B1: tRNA (parent)
# chain: GUUCCGUUGGCGUAAUGGUAACGCGUCUCCCUCCUAAGGAGAAGACUGCGGGUUCGAGUCCCGUACGGAACG
# Variants of: B1
# Experiment: yeast fitness relative to wild type (ratio to wild type); higher = fitter; tRNA-Arg(CCU), competitive growth, 37 C, YPD
# In short: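 The tRNA-Arg(CCU) gene variants were made by chemical synthesis with a 3% per-site mutation rate at 69 sites and inserted at the native genomic locus of Saccharomyces cerevisiae. After pooling, the strains were competed in YPD at 37°C for 24 hours in six parallel replicates. Gene amplicons from the start population and each end population were read by 100-nucleotide paired-end sequencing, and Darwinian fitness relative to wild type was taken from genotype frequency changes. Genotypes needed ≥ 100 starting reads, and estimates < 0.5 were set to 0.5.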
row,Variant,yeast fitness
1,C24G U26C U32A A36C C49G G51C C66U G68A,≤ 0.5
2,C24G C31U C60G,≤ 0.5
3,C24G U28A C31A,≤ 0.5
4,C24G C33U U35A C61G,≤ 0.5
5,C24G G41C,0.582
6,C24G G41A G51A G56C,0.556
7,C24G C27G A40C U47A,≤ 0.5
8,C24G C49U G51A C61A A69U,≤ 0.5
9,C24U A37C A40G U54A,≤ 0.5
10,C24G A37C G58A G68A,≤ 0.5
11,C24G G68C,0.599
12,C24G G48A G52C A57C C60U,≤ 0.5
13,C24G C46U C49G G51C C66G,0.639
14,C24G A36G A65U,0.554
15,C24U A37U C46A A70U,≤ 0.5
16,C24U A37U A65U A69C,≤ 0.5
17,C24G C30A A40C,0.547
18,C24G U28G A45C U47C U64A,0.6
19,C24U A36G C61U,0.655
20,C24U A36G C61A,≤ 0.5
21,C24G C33G U53C C55U A70G,0.57
22,C24G C27U C33U A57C,≤ 0.5
23,C24G C34U A36C,≤ 0.5
24,C24G C30G U59G,0.64

row,Variant,yeast fitness
1,C24G C31U C33G A42C A43U,0.574
2,C24G U53G C60A,≤ 0.5
3,C24U A37G A45U,0.562
4,C24G C31U G50C,0.56
5,C24G A40C U64A A65C,≤ 0.5
6,C24G G63C A65U,0.596
7,C24G A36C A70C,0.567
8,C24G A40U A43U C49G G50C C61U C66U,≤ 0.5
9,C24G G38A,0.519
10,C24G G44C C66U,≤ 0.5
11,C24G A37G G56A G58A G67A,≤ 0.5
12,C24U A36U,0.592
13,C24U A36C,0.716
14,C24U A36G,0.88
15,C24G C33G C55U,≤ 0.5
16,C24G C55A A65U,≤ 0.5
17,C24G A36U A37C C66U G67A,≤ 0.5
18,C24G A36G A45G C61A A70G,≤ 0.5
19,C24G C49G G56A,0.574
20,C24A U47A,0.619
21,C24G A36G G50U U53A,≤ 0.5
22,C24G C27U G51C U64A,≤ 0.5
23,C24G C55U A65G,0.546
24,C24G U32C,0.599

row,Variant,yeast fitness
1,C24G A42G,0.587
2,C24G A42C,0.63
3,C24G G50U,0.544
4,C24G A36G A70G,≤ 0.5
5,C24U A36C U53C,≤ 0.5
6,C24G C33G C60A G63A,≤ 0.5
7,C24G A36C A65G A70C,≤ 0.5
8,C24G C34G G48A U54A G63C,≤ 0.5
9,C24G G56C U59A C60G C62G A70C,0.617
10,C24G C27U U28C,≤ 0.5
11,C24G U28C C29G,≤ 0.5
12,C24U A36U A37G A40C,≤ 0.5
13,C24G C29G G39C,0.513
14,C24G U26A C60G,≤ 0.5
15,C24G C33U U59C,≤ 0.5
16,C24G U32A A43G G50A,≤ 0.5
17,C24G C49A C62G G68U,≤ 0.5
18,C24G G38C A65U,0.509
19,C24A U32G A37G,≤ 0.5
20,C24G C30A C46U G52C,≤ 0.5
21,C24G C60A U64A,0.607
22,C24G G38A U53A,≤ 0.5
23,C24G C29G,≤ 0.5
24,C24G C29U,0.521

row,Variant,yeast fitness
1,C24G C46U G58C C61U,0.597
2,C24U A37C G39C A43G,≤ 0.5
3,C24G C46G G48A C55U U64A A69C,0.5
4,C24G C31G C33A G50C C55G A57U C62U,≤ 0.5
5,C24G A40C G56U,≤ 0.5
6,C24G C55U G68C,≤ 0.5
7,C24G A43C G48A G58A G68C,≤ 0.5
8,C24G G25C C27A A40C G51A,≤ 0.5
9,C24G G44A C55U,≤ 0.5
10,C24G A42G A43U C46U C62U,≤ 0.5
11,C24U A40C,0.806
12,C24G U47A C55G,0.847
13,C24G G25A G48A,0.697
14,C24G A43G U47A,≤ 0.5
15,C24G C60U,0.61
16,C24G G25A C61G G67C G68A,0.676
17,C24A U35G A65C,≤ 0.5
18,C24G U32A A42C A65U,≤ 0.5
19,C24G C30A A69C,0.547
20,C24G A57U G67C,0.612
21,C24G U53A C55G,≤ 0.5
22,C24G U47G U53C,0.713
23,C24G A40G G50C C66U,≤ 0.5
24,C24G A45G U53G,≤ 0.5

row,Variant,yeast fitness
1,C24G A40C C49A A69U,0.589
2,C24G C62G,0.541
3,C24G C62U,0.562
4,C24G C27G A36U G38C C60G C66A,≤ 0.5
5,C24G C29U G38C,0.62
6,C24G G25A A65G,0.609
7,C24G A37G G63C C66G,≤ 0.5
8,C24G A57C U64A,≤ 0.5
9,C24G C31U C61U,≤ 0.5
10,C24G A42U G68A,≤ 0.5
11,C24A U64G A70C,≤ 0.5
12,C24G U47C U53G U54A G58C,≤ 0.5
13,C24G U35G A45C,≤ 0.5
14,C24G C29U A42G G51C,≤ 0.5
15,C24G G38C C46A U53C C61G,≤ 0.5
16,C24G A37C C49U A69U,0.545
17,C24G A42U A45C,≤ 0.5
18,C24G C55U C61A,0.515
19,C24G C34A U35A C46U G48A C60G C66U,0.558
20,C24G C31G A45G C60G,≤ 0.5
21,C24G C30G C55G,≤ 0.5
22,C24U A36U C60A,≤ 0.5
23,C24G U35C C49U C61G,0.54
24,C24U A37G C49G,≤ 0.5

row,Variant,yeast fitness
1,C24G G39C A45G U54A,≤ 0.5
2,C24U A37U G63C,≤ 0.5
3,C24G A36U A40U C46G G48C,0.557
4,C24G A37G A42C A70U,≤ 0.5
5,C24A U59G C62U A70G,0.54
6,C24G G41A G51A,≤ 0.5
7,C24G C30U C34A C60U,≤ 0.5
8,C24G A45C C49A G52A,≤ 0.5
9,C24U A37C G58A,0.513
10,C24G U28C U54A,≤ 0.5
11,C24G G58C,0.573
12,C24G G58A,0.675
13,C24G G48C C49U,≤ 0.5
14,C24G A57G C61A A65C C66U,≤ 0.5
15,C24G U26A C29G U32A,0.516
16,C24G C33U A43G,≤ 0.5
17,C24G A36C C55G,0.587
18,C24G C31U G41C C46G G63C,≤ 0.5
19,C24G C34U U47A,≤ 0.5
20,C24G A36U U54A,≤ 0.5
21,C24G A40U U47A,≤ 0.5
22,C24G C34U A36C C46A U54A A57G,0.566
23,C24G A36C C46U G52A,0.637
24,C24G C31U A37G G50C A57U,0.648

row,Variant,yeast fitness
1,C24G G25A C66U,0.561
2,C24G U64A,0.631
3,C24G U64C,0.567
4,C24G A43C A57U,≤ 0.5
5,C24G C29G C46G G67C,≤ 0.5
6,C24A U53C,0.598
7,C24G C49U C61A,≤ 0.5
8,C24U A36C A43U,0.578
9,C24G C31G G68A A70U,≤ 0.5
10,C24A U32G A36U A57C,≤ 0.5
11,C24G U26A,0.609
12,C24G A65U G68A,≤ 0.5
13,C24G U26C A37G U54G C61G,0.51
14,C24G A37G G52C U64C,0.602
15,C24G C33U A37U G38A,≤ 0.5
16,C24G C55G,0.649
17,C24G C55A,0.66
18,C24G C46G C66U,≤ 0.5
19,C24G G44C G58C G68U,0.516
20,C24G G48A G68A,≤ 0.5
21,C24G G50C G68C,0.629
22,C24G C34G A40G A45C C66G A69U,0.596
23,C24G A42C G68A,≤ 0.5
